Laboratory results from ChEMBL document CHEMBL1148085, “Indole alkaloids from Peschiera laeta that enhance vinblastine-mediated cytotoxicity with multidrug-resistant cells” (1994).
≈ marks a conversion by molar mass, not a printed value. Calls of active or inactive are those of the source. No cut-off for these calls is given here.

Columns and labels:
A-431 = assay: Cytotoxicity against human A431 cells by SRB assay; format: functional; conditions: read-out: ED50 (the source's name)
Summary of the method: (§1)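 Compounds in 10% DMSO added to cell suspension; 72 h at 37° in humidified 5% CO2. Cells fixed with cold trichloroacetic acid at 4° for 1 h, sulforhodamine B stained 30 min, dye solubilized in 10 mM Tris base, OD 515 nm. A zero-day control was subtracted. Survival is relative to solvent-treated cultures over various concentrations.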

[1] = Cytotoxicity against human BC1 cells by SRB assay; format: functional; conditions: read-out: ED50 (the source's name); summary of the method: as §1
Col2 = assay: Cytotoxicity against human Col2 cells by SRB assay; format: functional; conditions: read-out: ED50 (the source's name); summary of the method: as §1
HT = assay: Cytotoxicity against human HT cells by SRB assay; format: functional; conditions: read-out: ED50 (the source's name); summary of the method: as §1
KB = assay: Cytotoxicity against human KB cells by SRB assay; format: functional; conditions: read-out: ED50 (the source's name); summary of the method: as §1
[2] = Cytotoxicity against human drug-resistant KBV1 cells by SRB assay in presence of vinblastine; format: functional; conditions: KB-V1, read-out: ED50 (the source's name)
Summary of the method: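 Same SRB protocol (72 h, 37°, 5% CO2, TCA fix, OD 515 nm, zero-day subtraction). KB-V1 cells were exposed to various compound concentrations with vinblastine at 1 μg/ml in the medium. Survival is relative to solvent-treated controls.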

[3] = Cytotoxicity against human drug-resistant KBV1 cells by SRB assay in absence of vinblastine; format: functional; conditions: KB-V1, read-out: ED50 (the source's name); summary of the method: as §1
LNCaP = assay: Cytotoxicity against human LNCAP cells by SRB assay; format: functional; conditions: read-out: ED50 (the source's name); summary of the method: as §1
Lu1 = assay: Cytotoxicity against human Lu1 cells by SRB assay; format: functional; conditions: read-out: ED50 (the source's name); summary of the method: as §1
SK-MEL-2 = assay: Cytotoxicity against human SK-MEL-2 cells by SRB assay; format: functional; conditions: read-out: ED50 (the source's name); summary of the method: as §1
P388 = assay: Cytotoxicity against mouse P388 cells after 48 hrs by SRB assay; format: functional; conditions: P388, 48 h, read-out: ED50 (the source's name)
Summary of the method: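 P-388 cells at 10×10^4 cells/ml, exposed to compounds for 48 h at 37° in 5% CO2. Plates were centrifuged and supernatant removed, then cells fixed with 20% trichloroacetic acid at 4° for 1 h. Sulforhodamine B staining and OD read as for the adherent lines. Survival is relative to solvent controls.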

[4] = Cytotoxicity against human U373 cells by SRB assay; format: functional, U-373MG ATCC; conditions: U373 MG, read-out: ED50 (the source's name); summary of the method: as §1
ZR-75-1 = assay: Cytotoxicity against human ZR-75-1 cells by SRB assay; format: functional; conditions: read-out: ED50 (the source's name); summary of the method: as §1
KBV1 = assay: Inhibition of ATP-dependent [3H]vinblastine binding to p-glycoprotein in multidrug-resistant human KBV1 cells; format: cell-based
Summary of the method: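 Plasma membrane vesicles from KB-V1 cells (60 μg protein) as P-glycoprotein source. Incubated with […] [3H]vinblastine and various compound concentrations (from DMSO) for 20 min at room temperature. Terminated by filtration onto BSA-pretreated glass fiber filters.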

SMILES	EC50 (A-431) [µg/mL]	EC50 [1] [µg/mL]	EC50 (Col2) [µg/mL]	EC50 (HT) [µg/mL]	EC50 (KB) [µg/mL]	EC50 [2] [µg/mL]	EC50 [3] [µg/mL]	EC50 (LNCaP) [µg/mL]	EC50 (Lu1) [µg/mL]	EC50 (SK-MEL-2) [µg/mL]	EC50 (P388) [µg/mL]	EC50 [4] [µg/mL]	EC50 (ZR-75-1) [µg/mL]	Activity (KBV1)
CC[C@H]1C[C@@H]2CN3CCc4c([nH]c5ccccc45)[C@](C(=O)OC)(C2)[C@H]13 [CORONARIDINE]	19.1 (≈ 56.4 µM)	7.5 (≈ 22.2 µM)	> 20	> 20	13.6 (≈ 40.2 µM)	1.9	11.2 (≈ 33.1 µM)	10.7 (≈ 31.6 µM)	10.9 (≈ 32.2 µM)	> 20	3.8 (≈ 11.2 µM)	12 (≈ 35.5 µM)	> 20	
CC[C@]1(O)C[C@@H]2CN(CCc3c([nH]c4ccccc34)[C@@](C(=O)OC)(c3cc4c(cc3OC)N(C)[C@H]3[C@@](O)(C(=O)OC)[C@H](OC(C)=O)[C@]5(CC)C=CCN6CC[C@]43[C@@H]65)C2)C1 [VINBLASTINE]	0.05 (≈ 0.0617 µM)	0.06 (≈ 0.074 µM)	0.01 (≈ 0.0123 µM)	0.02 (≈ 0.0247 µM)	0.002 (≈ 0.00247 µM)	0.5	2.6 (≈ 3.21 µM)	0.1 (≈ 0.123 µM)	0.02 (≈ 0.0247 µM)	0.01 (≈ 0.0123 µM)	0.02 (≈ 0.0247 µM)	1.1 (≈ 1.36 µM)	0.3 (≈ 0.37 µM)	
C/C=C1/CC2[C@H](C(=O)OC)C(NC)Cc3c([nH]c4ccccc34)[C@@H](c3cc4c(cc3OC)C3CCN5C[C@H]6C[C@H](CC)[C@H]5[C@@](C(=O)OC)(C6)C3N4)C[C@H]12 (some centres not stated) [VOACAMINE]														Active
